Results on 62 compounds are retold here after ChEMBL document CHEMBL4725388, “Characterization of Aminobenzylphenols as Protein Disulfide Isomerase Inhibitors in Glioblastoma Cell Lines” (J Med Chem, 2020).

One experiment has as its system U-87 MG. Description: Cytotoxicity against human U-87 MG cells assessed as growth inhibition measured after 72 hrs by MTT assay. Type of experiment: functional, cell-based, U-87MG ATCC. Put shortly: (§1)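 IC50 from dose-response curves; PDI reductase assay for enzyme, MTT in U-87 MG cells for cytotoxicity; mean ± SD of at least three independent experiments.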
Experiment [1] addresses Protein disulfide-isomerase (Homo sapiens, UniProt P07237). Description: Inhibition of recombinant human wild-type N-terminal His-tagged PDIA1 expressed in Escherichia coli strain BL21(DE3) using bovine insulin as substrate preincubated for 1 hr followed by substrate addition. In outline: as §1

The structures appear in SMILES notation.

Protein disulfide-isomerase, sequence (P07237 whole entry): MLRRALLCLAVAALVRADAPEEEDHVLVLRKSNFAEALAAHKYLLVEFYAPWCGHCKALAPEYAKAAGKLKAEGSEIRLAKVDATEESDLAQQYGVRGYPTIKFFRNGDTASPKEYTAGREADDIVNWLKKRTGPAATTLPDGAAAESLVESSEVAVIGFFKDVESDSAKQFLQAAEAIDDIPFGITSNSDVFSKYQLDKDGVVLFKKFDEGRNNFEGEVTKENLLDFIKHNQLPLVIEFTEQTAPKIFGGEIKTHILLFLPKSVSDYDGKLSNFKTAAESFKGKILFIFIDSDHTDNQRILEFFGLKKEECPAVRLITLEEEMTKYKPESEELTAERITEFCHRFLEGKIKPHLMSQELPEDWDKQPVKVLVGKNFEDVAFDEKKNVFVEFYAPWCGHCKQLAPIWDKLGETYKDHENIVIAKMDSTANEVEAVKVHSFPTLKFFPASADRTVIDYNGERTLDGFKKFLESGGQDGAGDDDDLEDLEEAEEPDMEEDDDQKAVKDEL

Turning to `COc1cc(C(c2cc3c(cc2O)OCO3)N2CCCCC2)cc(OC)c1OC` (centres undefined), the IC50 is more than 10000 nM in the experiment on U-87 MG and 700 nM in experiment [1]. For `CC(=O)c1cc2ccc(C(c3ccc(F)cc3)N3CCCCC3)c(O)c2o1` (centres undefined), in experiment [1], the IC50 amounted to 1230 nM. Regarding `Cc1ccnc(NC(c2cc(C)ccc2C)c2ccc3cccnc3c2O)c1` (centres undefined), the 50% inhibitory concentration (IC50) in the experiment on U-87 MG was more than 10000 nM; in experiment [1] it was more than 40000 nM. On to `Oc1ccc2[nH]ccc2c1C(c1ccc(F)cc1)N1CCCCC1` (centres undefined), for which the IC50 in experiment [1] is 1810 nM. For the compound `CNC(=O)NC(c1cc(OC)c(OC)c(OC)c1)c1cc2c(cc1O)OCO2` (centres undefined), the IC50 was more than 10000 nM in the experiment on U-87 MG and more than 40000 nM in experiment [1]. For `Cc1ccnc(NC(c2ccccc2F)c2ccc3cccnc3c2O)c1` (centres undefined), the IC50 is 13100 nM with U-87 MG and 880 nM in experiment [1]. Take `Oc1c(C(c2ccc(F)cc2)N2CCCCC2)ccc2scnc12` (centres undefined): the IC50 in experiment [1] is 570 nM. For the compound `Oc1ccc2[nH]ncc2c1C(c1ccc(F)cc1)N1CCCCC1` (centres undefined), the concentration for half-maximal inhibition (IC50) in experiment [1] came out at 350 nM. On to `COc1ccccc1NC(c1ccccc1)c1ccc2cccnc2c1O` (centres undefined), for which the results for the IC50 (in the experiment with U-87 MG; in experiment [1]) were more than 10000 nM and 390 nM, respectively. In the same order, the values of `Oc1c(C(Nc2ccccn2)c2ccccc2F)ccc2cccnc12` (centres undefined) are more than 10000 nM and 470 nM. Consider `Oc1c(C(c2ccc(F)cc2)N2CCCCC2)ccc2cncnc12` (centres undefined), for which the IC50 in experiment [1] was 4860 nM.

For the compound `Oc1c(C(Nc2ccccn2)c2ccccc2Cl)ccc2cccnc12` (centres undefined), the values for the IC50 (with U-87 MG; in experiment [1]) were 9400 nM and 500 nM, respectively. For the compound `Oc1ccc2ncccc2c1C(c1ccc(F)cc1)N1CCCCC1` (centres undefined), the IC50 in experiment [1] was more than 30000 nM. Regarding `Oc1cccc(C(Nc2ccccn2)c2ccc3cccnc3c2O)c1Cl` (centres undefined), the IC50 with U-87 MG is more than 10000 nM; in experiment [1] it was 370 nM. For `COc1ccc(C(c2cc3c(cc2O)OCO3)N2CCCCC2)cc1` (centres undefined), the results for the IC50 (in the experiment with U-87 MG; in experiment [1]) were 28300 nM and 880 nM, respectively. For `Oc1cc2c(cc1C(c1ccc(Cl)cc1)N1CCOCC1)OCO2` (centres undefined), the IC50 was more than 30000 nM in the experiment with U-87 MG and 92 nM in experiment [1]. With `Oc1c(C(c2ccc(F)cc2)N2CCCCC2)ccc2c1OCO2` (centres undefined), the IC50 in experiment [1] was determined as 2830 nM.

As to `Oc1cc2c(cc1C(c1ccc(F)cc1)N1CCCCC1)NCC2` (centres undefined), the IC50 in experiment [1] was 7010 nM. Still for that read-out and setting: as for `Oc1c(C(c2ccc(F)cc2)N2CCCCC2)ccc2nccnc12` (centres undefined), the figure is 660 nM; as for `Oc1ccc2cnccc2c1C(c1ccc(F)cc1)N1CCCCC1` (centres undefined), more than 100000 nM. As to `Oc1cc2c(cc1C(c1ccc(F)cc1)N1CCOCC1)OCO2` (centres undefined), the IC50 is more than 30000 nM in the experiment on U-87 MG and 230 nM in experiment [1].

As for `Oc1cc2c(cc1C(c1ccc(F)cc1)N1CCCCC1)CCCC2` (centres undefined), the IC50 in experiment [1] was more than 100000 nM.

In the case of `Oc1c(C(c2ccc(F)cc2)N2CCCCC2)ccc2cnccc12` (centres undefined), in experiment [1], the IC50 was 610 nM. The same measure, in the same setting: the same measure for `CN(C)c1cccc(C(c2ccc(F)cc2)N2CCCCC2)c1O` (centres undefined): more than 30000 nM; for `Oc1ccc2ccncc2c1C(c1ccc(F)cc1)N1CCCCC1` (centres undefined): 10200 nM. For the compound `O=C(O)c1ccccc1NC(c1ccccc1)c1ccc2cccnc2c1O` (centres undefined), the IC50 in the experiment with U-87 MG is more than 10000 nM; in experiment [1] it was 1480 nM. On the same counts, the results for `Cc1ccnc(NC(c2ccccc2C)c2ccc3cccnc3c2O)c1` (centres undefined) are more than 10000 nM and more than 40000 nM. Consider `COc1ccc(C(c2cc3c(cc2O)OCO3)N2CCCC2)cc1` (centres undefined), for which the IC50 is 22600 nM in the experiment with U-87 MG and 1520 nM in experiment [1]. Take `Cc1ccnc(NC(c2ccc3cccnc3c2O)c2c(Cl)cccc2Cl)c1` (centres undefined): the results for the IC50 (with U-87 MG; in experiment [1]) were 7200 nM and more than 40000 nM, respectively. In the case of `CN(C)c1ccc(C(c2cc3c(cc2O)OCO3)N2CCCCC2)cc1` (centres undefined), the IC50 in the experiment with U-87 MG came to 24700 nM; in experiment [1], 1270 nM. Turning to `COc1cccc(C(Nc2ccccn2)c2ccc3cccnc3c2O)c1` (centres undefined), the IC50 in the experiment on U-87 MG was found to be 11900 nM; in experiment [1], 2860 nM.

`Oc1c(C(Nc2ccccn2)c2c(Cl)cccc2Cl)ccc2cccnc12` (centres undefined): the IC50 worked out at 6900 nM in the experiment with U-87 MG and 1890 nM in experiment [1]. On the same counts, the results for `Oc1cc2c(cc1C(Nc1ncccn1)c1ccc3c(c1)OCO3)OCO2` (centres undefined) are more than 10000 nM and 1180 nM. On the same counts, the results for `CCOC(=O)c1ccccc1NC(c1ccccc1)c1ccc2cccnc2c1O` (centres undefined) are more than 10000 nM and less than 200 nM. Take `Cc1ccnc(NC(c2ccc3cccnc3c2O)c2c(F)cccc2Cl)c1` (centres undefined): the results for the IC50 (with U-87 MG; in experiment [1]) were 20600 nM and more than 40000 nM, respectively. Turning to `COc1cc(C(c2cc3c(cc2O)OCO3)N2CCOCC2)cc(OC)c1OC` (centres undefined), the IC50 with U-87 MG was more than 10000 nM; in experiment [1], 640 nM. Take `Oc1ccc(C(c2cc3c(cc2O)OCO3)N2CCNCC2)cc1` (centres undefined): the results for the concentration for half-maximal inhibition (IC50) (in the experiment on U-87 MG; in experiment [1]) were more than 30000 nM and 680 nM, respectively. As to `COc1cc(C(Nc2ccc(C)cn2)c2ccc3cccnc3c2O)cc(OC)c1O` (centres undefined), the figures for the IC50 (in the experiment with U-87 MG; in experiment [1]) were 7400 nM and 180 nM, respectively. On the same counts, the results for `COc1ccc(C(c2cc3c(cc2O)OCO3)n2ccnc2)cc1` (centres undefined) are more than 10000 nM and 620 nM. On the same counts, the results for `Cc1ccc(C)c(C(Nc2ccccn2)c2ccc3cccnc3c2O)c1` (centres undefined) are 13800 nM and 730 nM.

For `Oc1cc2c(cc1C(Nc1ncccn1)c1ccc(F)cc1)OCO2` (centres undefined), the IC50 in the experiment on U-87 MG was more than 10000 nM; in experiment [1] it was 12700 nM. In the case of `CN(C)c1ccc(C(c2cc3c(cc2O)OCO3)N2CCCC2)cc1` (centres undefined), the IC50 in the experiment with U-87 MG is more than 30000 nM; in experiment [1], less than 200 nM.

Consider `COc1cc(C(Nc2ncccn2)c2cc3c(cc2O)OCO3)cc(OC)c1O` (centres undefined), for which the IC50 in the experiment with U-87 MG was more than 10000 nM; in experiment [1] it was 2200 nM. In the same order, the values of `O=C(O)c1ccc(NC(c2ccccc2)c2ccc3cccnc3c2O)cc1` (centres undefined) are more than 10000 nM and 300 nM. Regarding `Oc1c(C(c2ccc(C(F)(F)F)cc2)N2CCCCC2)ccc2ccoc12` (centres undefined), the IC50 in experiment [1] turned out to be 300 nM. Turning to `O=[N+]([O-])c1ccc(NC(c2ccccc2)c2ccc3cccnc3c2O)cc1` (centres undefined), the IC50 is more than 10000 nM in the experiment on U-87 MG and 150 nM in experiment [1]. For `COc1ccc(C(c2cc3c(cc2O)OCO3)N2CCCCC2)cc1OC` (centres undefined), the values for the IC50 (with U-87 MG; in experiment [1]) were 24800 nM and 960 nM, respectively. Consider `Oc1cc2c(cc1C(c1ccc(F)cc1)N1CCCCC1)OCCO2` (centres undefined), for which the IC50 in experiment [1] was determined as 670 nM. The same measure, in the same setting: as for `Oc1ccc2[nH]ncc2c1C(c1ccc(-c2cncnc2)cc1)N1CCCCC1` (centres undefined), the figure is 830 nM; as for `Oc1c(C(c2ccc(F)cc2)N2CCCCC2)ccc2ccoc12` (centres undefined), 560 nM. Still for that read-out and setting: as for `Oc1ccc2[nH]ncc2c1C(c1ccc(-n2cccc2)cc1)N1CCCCC1` (centres undefined), the figure is 290 nM; as for `Oc1cc(F)ccc1C(c1ccc2ccoc2c1O)N1CCCCC1` (centres undefined), 1070 nM. For `COc1cccc(C(c2cc3c(cc2O)OC(F)(F)O3)N2CCOCC2)c1OC` (centres undefined), in experiment [1], the IC50 was found to be 510 nM. The same measure, in the same setting: the same measure for `Oc1c(C(c2ccc(F)cc2)N2CCCCC2)ccc2c1CCC2` (centres undefined): more than 10000 nM; for `Oc1ccc2nccnc2c1C(c1ccc(F)cc1)N1CCCCC1` (centres undefined): more than 100000 nM; for `Oc1ccc2[nH]ncc2c1C(c1ccc(-c2nccs2)cc1)N1CCCCC1` (centres undefined): 340 nM.

With `Oc1c(C(c2ccc(F)cc2)N2CCCCC2)ccc2c1OCCO2` (centres undefined), the concentration for half-maximal inhibition (IC50) in experiment [1] came to 290 nM. Same read-out and setting: the same measure for `O=[N+]([O-])c1ccc(C(c2c(O)ccc3[nH]ncc23)N2CCCCC2)cc1` (centres undefined): 520 nM; for `Oc1c(C(c2ccc3c(c2)OC(F)(F)O3)N2CCCCC2)ccc2ccoc12` (centres undefined): less than 200 nM; for `Oc1c(C(c2ccc3c(c2)CCC3)N2CCCCC2)ccc2ccoc12` (centres undefined): 410 nM. On the same count and under the same terms, the same measure for `Oc1ccc2[nH]ncc2c1C(c1ccc(C(F)(F)F)cc1)N1CCCCC1` (centres undefined): 710 nM. On the same count and under the same terms, the same measure for `Oc1ccc2scnc2c1C(c1ccc(F)cc1)N1CCCCC1` (centres undefined): more than 100000 nM.
